Screening results as filed in PubChem BioAssay.
CRFR2-BP antag – blocks CRF-induced signaling of the CRF-BP/CRF-R2 complex; inhibition, % at 11.8 µM; HEK293 CRF-R2/CRF-BP, CRF-induced calcium fluorescence; 0.59% of 350,000 active;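 active = inhibition of the ligand-induced calcium signal above about 50% at the single tested concentration, limit read from the data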
CRFBP-R2 agonist – CRF-BP/CRF-R2 complex agonism. activation, % at 13.2 µM. AID 588473. 0.46% of 350,000 active. HEK293 CRF-R2/CRF-BP, calcium dye fluorescence (FLIPR); percent of saturating CRF peptide response;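 active = activation of at least 50%, plus an integration ratio under a set limit after plate pattern correction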;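 also: plate controls were neutral control wells without compound for no effect and CRF at EC100 for full effect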
TRPN1 ag – activates the zebrafish TRPN1 channel; AID 1424; activation, % at 3 µM; HEK293 zebrafish TRPN1-YFP, Fluo-8 calcium fluorescence; 100% = response to 87 µM carbachol; 0.18% of 220,000 active;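 active = activation above its plate's cutoff, the mean activation of test wells on that plate plus 3 SD, cut at about 19% in these data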;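 also: 0% = DMSO alone and 100% = 87 µM carbachol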
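Material: zebrafish TRPN1-YFP in HEK293 cells; Doses: single test compound dose, 3 µM nominal, 0.3% DMSO; Timing: dye loading 1 h at 37 °C, then 30 min room temperature; Technique: intracellular calcium fluorescence with Fluo-8; Benchmarks: high carbachol 87 µM, low DMSO alone.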
IMP-1 inhibitor – inhibitors of Pseudomonas aeruginosa IMP-1 metallo-beta-lactamase; purified IMP-1, nitrocefin hydrolysis, epi-absorbance fluorescence; inhibition, % at 5.6 µM; 0.45% of 290,000 active;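 active = inhibition above the mean plus 3 SD of all compounds in the same screening run, cut at about 4.5% in these data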;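 also: 0% = IMP-1 with DMSO and 100% = DMSO wells lacking enzyme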
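Assay system: purified recombinant IMP-1 beta-lactamase. Input: IMP-1 0.2 nM before substrate addition. Buffer or medium: Zinc- and detergent-supplemented HEPES buffer, pH 7.1. Schedule: 25 °C, 15 min preincubation, 25 min reaction. Signal: Epi-absorbance fluorescence, 480 nm excitation, 530 nm emission. Evaluation: percent inhibition from optical density relative to buffer-blank wells.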
VIM-2 inh – blocks Pseudomonas aeruginosa VIM-2 metallo-beta-lactamase | inhibition, % at 5.6 µM | AID 1527 | purified VIM-2, nitrocefin hydrolysis, epi-absorbance fluorescence | 0.89% of 290,000 active;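 active = inhibition above the mean of all tested compounds plus 3 SD, cutoff set per screening run, cut at about 7.5% in these data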;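 also: red hydrolysis product quenches plate fluorescence so inhibitors raise well fluorescence; 0% = enzyme with DMSO and 100% = DMSO without enzyme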
TRPML3 agonist – human mucolipin-3 channel agonism; Q8TDD5; HEK293 TRPML3-YFP, Fluo-8 calcium fluorescence; 100% = the carbachol control signal; activation, % at 3 µM; 0.29% of 220,000 active;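 active = activation above its plate's cutoff, the mean activation of the plate's test wells plus 3 SD, cut at about 12% in these data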;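 also: 0% = DMSO only wells and 100% = carbachol wells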
Target sequence (Q8TDD5 whole entry, looked up): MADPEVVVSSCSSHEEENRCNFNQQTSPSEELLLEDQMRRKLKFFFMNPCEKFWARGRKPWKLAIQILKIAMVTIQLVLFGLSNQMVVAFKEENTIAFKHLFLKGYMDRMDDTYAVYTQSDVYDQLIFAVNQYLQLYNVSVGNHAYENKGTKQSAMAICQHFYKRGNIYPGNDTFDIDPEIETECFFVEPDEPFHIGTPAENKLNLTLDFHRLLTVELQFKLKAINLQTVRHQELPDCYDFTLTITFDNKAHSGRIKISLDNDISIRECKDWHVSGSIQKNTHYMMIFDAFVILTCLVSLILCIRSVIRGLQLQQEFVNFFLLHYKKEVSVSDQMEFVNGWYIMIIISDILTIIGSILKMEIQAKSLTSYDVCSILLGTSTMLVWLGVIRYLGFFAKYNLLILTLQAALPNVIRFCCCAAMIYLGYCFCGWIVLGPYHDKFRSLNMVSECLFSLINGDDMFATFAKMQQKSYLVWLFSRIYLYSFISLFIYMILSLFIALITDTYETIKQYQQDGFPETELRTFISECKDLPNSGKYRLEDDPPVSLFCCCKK
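Material: TRPML3-YFP stable HEK293 cells | Dosing: One concentration, 3 µM nominal, 0.3% DMSO | Timing: 125 s total fluorescence read per well | Technique: Fluo-8 calcium dye fluorescence, ex 470-495, em 515-575 nm | Measure: Percent activation from peak-to-basal fluorescence ratio, scaled between DMSO and carbachol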
The depositor's hits bear a star; · = not tested or not shown. Compounds with a hit are over-represented: about 2.1% of the library has one in this group of screens.

SMILES	CRFR2-BP antag	CRFBP-R2 agonist	TRPN1 ag	IMP-1 inhibitor	VIM-2 inh	TRPML3 agonist
CCN(CC)CCCOc1nc(C)nc2c1oc1ccccc12	23	-1	1	1	31*	0
O=C(O)c1ccc(N=Nc2c(O)ccc3ncccc23)cc1	3	-2	·	-10	1	·
O=C1/C(=C/c2ccc(O)c(O)c2)SC(=S)N1Nc1ccccc1	-102	35	17	-1	-2	7
O=C(Cc1ccccc1)NCC(=O)N1CCN(c2ccc(F)cc2)CC1	-23	5	·	·	·	·
CC(Oc1cc2oc(=O)c3c(c2cc1Cl)CCC3)C(=O)NCc1ccccn1 (centres undefined)	8	0	·	-3	12*	·
Cc1cc(C)n2nc(CC(=O)NNC(=O)COc3ccccc3)nc2n1	0	-1	·	-4	-2	·
CC(C)Cn1c(N)c(C(=O)COC(=O)Cc2cccc(C(F)(F)F)c2)c(=O)n(C)c1=O	-5	2	·	·	·	·
C=C(C)CSc1nc2c(cc1C#N)CCC2	64*	-1	1	-5	-2	1
Nc1ccnc(=O)[nH]1	4	0	·	·	·	·
CC(NC(=O)COC(=O)c1ccc2c(=O)n3c(nc2c1)CCCCC3)c1ccccc1 (centres undefined)	63*	-1	·	·	·	·
COc1ccc([C@H]2C[C@H](O)[C@@H](n3cc(COC(=O)c4ccccc4)nn3)CN2C(=O)C2CCCCC2)cc1	6	0	·	·	·	·
C[C@H](CO)N1C[C@H](C)[C@@H](CN(C)S(=O)(=O)c2cccc(F)c2)Oc2ncc(Br)cc2C1=O	-17	5	·	·	·	·
CC(C)N1CCOC1c1ccccc1 (centres undefined)	6	0	·	·	·	·
Cc1ccc(S(=O)(=O)N(C)C)cc1NC(=O)C(C)OC(=O)C1CCCCC1 (centres undefined)	-8	1	·	·	·	·
O=C(NCc1ccccc1)c1ccc(Cl)cc1	86*	-1	1	-2	0	0
C[C@@H]1CN([C@H](C)CO)C(=O)c2cc(NC(=O)Nc3ccc(F)cc3)ccc2O[C@@H](C)CCCCO[C@H]1CN(C)S(=O)(=O)c1cccs1	1	0	·	·	·	·
COc1ccc(C(CNC(=O)c2cccc(S(=O)(=O)Nc3ccc(F)cc3)c2)N2CCCCC2)cc1 (centres undefined)	-8	-1	·	·	·	·
CC(C)(C)c1cc(CCC(=O)NNC(=S)NC(=O)c2ccccc2)cc(C(C)(C)C)c1O	-119	158*	0	-2	-6	0
CN1C/C(=C/c2ccncc2)C(=O)/C(=C/c2ccncc2)C1	2	1	·	0	0	·
Cc1noc(C)c1NC(=O)Nc1ccc2c(c1)C(=O)N([C@H](C)CO)C[C@H](C)[C@@H](CN(C)S(=O)(=O)c1ccc(F)cc1)O2	70*	2	·	·	·	·
Cc1ccn2c(Nc3ccc4c(c3)OCO4)c(-c3ccccn3)nc2c1	-30	35	-2	-5	39*	-1
CCN(CC)C(=O)C1=C(C)N(CCC2=CCCCC2)C(=O)C(CC(=O)NCCCCc2ccccc2)C1 (centres undefined)	17	0	·	·	·	·
CCCNC(=O)c1c(O)c2cccc3c2n(c1=O)CCC3	-17	0	·	-3	1	·
CC(C)Oc1ccc2c3c(c(=O)oc2c1)CCC3	10	-2	3	-2	8.6*	-1
COc1ccccc1N1CCN(C2CCCCC2NS(=O)(=O)c2ccc(Cl)cc2)CC1 (centres undefined)	-196	212*	·	0	0	·
SMILES	CRFR2-BP antag	CRFBP-R2 agonist	TRPN1 ag	IMP-1 inhibitor	VIM-2 inh	TRPML3 agonist
Nc1nc(-c2ccc3c(c2)OCCO3)c(CC(=O)O)s1	16	-1	·	9.9*	2	·
Cc1c(C)c2ccc(OC(C)C(=O)NC3CC(C)(C)NC(C)(C)C3)cc2oc1=O (centres undefined)	6	-1	·	-2	7	·
N=c1c(S(=O)(=O)c2ccccc2)cc2c(=O)n3ccccc3nc2n1Cc1ccco1	7	89*	-1	-2	2	0
NC(=O)c1sc2nc(-c3ccco3)ccc2c1N	-3	6	1	1	11*	1
N#C/C(=N\Nc1ccc([N+](=O)[O-])cc1)C(N)=S	57*	12	9	-8	-8	8
COc1ccc(Nc2ncnc3ccccc23)c(OC)c1	0	-1	-1	-2	-5	0
CN1OC[C@@H]2CN(S(=O)(=O)c3cccc4ccccc34)[C@H](c3ccc(-c4ccccc4)cc3)C[C@@H]21	0	1	·	·	·	·
